Test [1] in a line: Inhibition of protein kinase C gamma. The method in brief:
(§1)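 Radiometric kinase assay. Conditions varied slightly per kinase. Stopped with PBS/100 mM EDTA, read by scintillation counting. IC50 by linear regression of % inhibition, mean of at least two determinations.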

Test [2] in a line: Inhibition of cyclin-dependent kinase 1 activity. The method in brief:
as §1

Test [3] deals with HUVEC. Nature of the test: Concentration inhibiting VEGF stimulated (2 ng/well) HUVE cell proliferation. The conditions noted are these: Homo sapiens.
Test [4] relates to HUVEC. The experiment in a line: Concentration required to inhibit proliferation of HUVEC. The conditions noted are these: Homo sapiens.
In a further test the test system is HASMC. Nature of the test: Concentration required to inhibit proliferation of HASMC. The following applies: Homo sapiens.
The test system of the next test is MRC5. Nature of the test: Concentration required to inhibit proliferation of human MRC5 fibroblast cell growth.
Another test concerns HCT-116. The experiment in a line: Concentration required to inhibit proliferation of human HCT116 colon cancer cell growth.
For test [5], the system named is A-375. The experiment in a line: Concentration required to inhibit proliferation of A375 human amelanotic melanoma cell growth.
The target of a further test is Casein kinase I. Nature of the test: Inhibition of casein kinase 1. It counts as protein assay.
The target of test [6] is Glycogen synthase kinase-3 (Homo sapiens, UniProt P49840+P49841). Nature of the test: Inhibition of glycogen synthase kinase-3. The class given is protein assay. The method in brief: as §1
A short description of test [7]: Inhibition of protein kinase A. The procedure, abridged: as §1
The test system of the next test is HeLa. Nature of the test: Concentration required to inhibit proliferation of HeLa cell growth. The conditions noted are these: Homo sapiens.
Test [8] has as its target T1, Vascular endothelial growth factor receptor 2 (Homo sapiens, UniProt P35968). The experiment in a line: Inhibitory concentration (experimental) against vascular endothelial growth factor receptor 2. The procedure, abridged: as §1
Test [9] concerns A-375. The experiment in a line: The antitumor activity shown by the compound against A375 human melanoma xenografts growing in nude mice (10 mg/kg, i.p.) in terms of mean day of survival. The class given is functional, Mus musculus. The method in brief: (§2)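 Female nude mice carried subcutaneous flank implants of 1 mm3 A375 fragments and were pair-matched on day 1 at tumors of 62-126 mg. Dosing was i.p. once daily for 30 days, in 1.5% Pluronic F108 vehicle; the study ended at day 60. Tumor weight was taken as (w2l)/2. Mice were euthanized at 2.0 g, and MDS was derived from calculated time to endpoint.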
A general note: In xenograft studies the graft and the host belong to different species.

For test [10], the system named is A-375. The experiment in a line: The antitumor activity shown by the compound against A375 human melanoma xenografts growing in nude mice (75 mg/kg, i.p.) in terms of mean day of survival. It counts as functional, Mus musculus. The method in brief: as §2
In the next test the target is Insulin receptor (Homo sapiens, UniProt P06213). The experiment in a line: Inhibition of insulin Receptor kinase. The method in brief: as §1
The target of a further test is CaM kinase II (Homo sapiens, UniProt Q13557+Q13555+Q13554+Q9UQM7). The experiment in a line: Inhibition of calcium/calmodulin-dependent protein kinase type II. It counts as protein assay.
In test [11] the target is T1, Vascular endothelial growth factor receptor 2. The experiment in a line: Inhibition of vascular endothelial growth factor receptor 2. The method in brief:
as §1

The next test concerns the target Casein kinase II (Homo sapiens, UniProt P19784+P67870+P68400). The experiment in a line: Inhibition of casein kinase 2. It counts as protein-complex assay. The method in brief: as §1
The target of test [12] is Mitogen-activated protein kinase 1 (Homo sapiens, UniProt P28482). Nature of the test: Inhibition of mitogen-activated protein kinase. The method in brief: as §1
Test [13] concerns the target Protein kinase C beta type (Homo sapiens, UniProt P05771). Nature of the test: Inhibition of protein kinase C beta activity. The procedure, abridged:
as §1

Test [14] can be described thus: Inhibition of platelet-derived growth factor receptor. The method in brief: as §1
The target of test [15] is Cyclin-dependent kinase 4/cyclin D1 (Homo sapiens, UniProt P11802). The experiment in a line: Inhibition of cyclin dependent kinase 4-cyclinD1. The class given is protein-complex assay. The procedure, abridged:
as §1

Casein kinase II, sequence (P67870 whole entry): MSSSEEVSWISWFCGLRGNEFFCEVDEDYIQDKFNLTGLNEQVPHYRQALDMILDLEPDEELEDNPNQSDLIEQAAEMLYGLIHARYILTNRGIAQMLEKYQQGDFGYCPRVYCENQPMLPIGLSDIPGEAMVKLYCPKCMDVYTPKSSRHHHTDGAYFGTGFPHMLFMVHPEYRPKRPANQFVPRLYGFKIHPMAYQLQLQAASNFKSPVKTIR
Casein kinase II, sequence (P68400 whole entry): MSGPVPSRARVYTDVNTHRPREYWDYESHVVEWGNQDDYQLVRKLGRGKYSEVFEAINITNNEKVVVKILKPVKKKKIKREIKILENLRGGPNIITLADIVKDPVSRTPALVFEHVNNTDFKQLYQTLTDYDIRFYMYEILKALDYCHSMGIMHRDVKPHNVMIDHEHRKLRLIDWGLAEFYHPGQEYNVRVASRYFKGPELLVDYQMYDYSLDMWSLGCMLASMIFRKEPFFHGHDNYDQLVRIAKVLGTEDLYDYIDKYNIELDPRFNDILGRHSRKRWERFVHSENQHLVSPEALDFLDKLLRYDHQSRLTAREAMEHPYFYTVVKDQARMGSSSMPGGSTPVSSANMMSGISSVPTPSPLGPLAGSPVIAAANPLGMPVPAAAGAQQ
Casein kinase II, sequence (P19784 whole entry): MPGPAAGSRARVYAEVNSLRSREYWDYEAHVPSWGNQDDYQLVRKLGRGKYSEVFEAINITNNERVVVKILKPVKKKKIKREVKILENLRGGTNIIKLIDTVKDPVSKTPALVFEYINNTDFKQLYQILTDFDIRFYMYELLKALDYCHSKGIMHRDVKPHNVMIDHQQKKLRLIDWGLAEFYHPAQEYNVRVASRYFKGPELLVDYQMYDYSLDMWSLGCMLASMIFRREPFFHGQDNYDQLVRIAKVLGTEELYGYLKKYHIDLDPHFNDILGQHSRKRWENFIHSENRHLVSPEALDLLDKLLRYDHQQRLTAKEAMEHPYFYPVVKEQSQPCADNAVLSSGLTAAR
T1 sequence (P35968 whole entry, the tested form may be a part): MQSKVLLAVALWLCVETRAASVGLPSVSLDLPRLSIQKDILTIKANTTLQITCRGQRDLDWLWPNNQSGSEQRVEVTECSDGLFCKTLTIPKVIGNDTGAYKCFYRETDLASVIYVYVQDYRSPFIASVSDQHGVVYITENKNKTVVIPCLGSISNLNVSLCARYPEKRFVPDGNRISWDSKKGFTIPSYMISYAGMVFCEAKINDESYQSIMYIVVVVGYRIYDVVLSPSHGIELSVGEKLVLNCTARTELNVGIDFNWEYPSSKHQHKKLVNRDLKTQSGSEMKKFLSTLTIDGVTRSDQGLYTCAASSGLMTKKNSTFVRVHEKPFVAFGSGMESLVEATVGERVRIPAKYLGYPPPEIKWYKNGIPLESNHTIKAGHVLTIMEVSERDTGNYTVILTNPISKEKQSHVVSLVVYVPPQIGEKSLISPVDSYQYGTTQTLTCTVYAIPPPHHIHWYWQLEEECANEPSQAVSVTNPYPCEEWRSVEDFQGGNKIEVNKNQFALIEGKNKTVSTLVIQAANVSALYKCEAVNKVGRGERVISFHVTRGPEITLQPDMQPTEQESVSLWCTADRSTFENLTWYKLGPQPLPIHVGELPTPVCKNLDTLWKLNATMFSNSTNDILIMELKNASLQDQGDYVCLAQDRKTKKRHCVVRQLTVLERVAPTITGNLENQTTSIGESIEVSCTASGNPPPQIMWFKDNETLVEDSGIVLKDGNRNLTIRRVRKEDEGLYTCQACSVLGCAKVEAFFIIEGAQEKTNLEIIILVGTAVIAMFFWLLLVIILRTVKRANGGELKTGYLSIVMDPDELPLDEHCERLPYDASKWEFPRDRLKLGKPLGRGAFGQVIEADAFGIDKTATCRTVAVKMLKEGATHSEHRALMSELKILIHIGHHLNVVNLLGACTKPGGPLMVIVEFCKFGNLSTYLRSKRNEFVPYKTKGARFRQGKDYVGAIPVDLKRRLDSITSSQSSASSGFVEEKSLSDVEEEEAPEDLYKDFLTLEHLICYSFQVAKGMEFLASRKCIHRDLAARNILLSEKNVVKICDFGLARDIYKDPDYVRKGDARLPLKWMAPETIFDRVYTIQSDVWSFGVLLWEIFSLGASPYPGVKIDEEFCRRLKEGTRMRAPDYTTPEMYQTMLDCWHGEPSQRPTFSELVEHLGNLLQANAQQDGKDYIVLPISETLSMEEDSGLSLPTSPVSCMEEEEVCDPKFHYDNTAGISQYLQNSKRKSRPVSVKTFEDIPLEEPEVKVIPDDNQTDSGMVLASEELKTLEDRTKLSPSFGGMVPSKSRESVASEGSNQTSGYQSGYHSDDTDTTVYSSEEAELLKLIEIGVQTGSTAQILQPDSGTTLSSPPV
Insulin receptor, sequence (P06213 28-758 limits assumed): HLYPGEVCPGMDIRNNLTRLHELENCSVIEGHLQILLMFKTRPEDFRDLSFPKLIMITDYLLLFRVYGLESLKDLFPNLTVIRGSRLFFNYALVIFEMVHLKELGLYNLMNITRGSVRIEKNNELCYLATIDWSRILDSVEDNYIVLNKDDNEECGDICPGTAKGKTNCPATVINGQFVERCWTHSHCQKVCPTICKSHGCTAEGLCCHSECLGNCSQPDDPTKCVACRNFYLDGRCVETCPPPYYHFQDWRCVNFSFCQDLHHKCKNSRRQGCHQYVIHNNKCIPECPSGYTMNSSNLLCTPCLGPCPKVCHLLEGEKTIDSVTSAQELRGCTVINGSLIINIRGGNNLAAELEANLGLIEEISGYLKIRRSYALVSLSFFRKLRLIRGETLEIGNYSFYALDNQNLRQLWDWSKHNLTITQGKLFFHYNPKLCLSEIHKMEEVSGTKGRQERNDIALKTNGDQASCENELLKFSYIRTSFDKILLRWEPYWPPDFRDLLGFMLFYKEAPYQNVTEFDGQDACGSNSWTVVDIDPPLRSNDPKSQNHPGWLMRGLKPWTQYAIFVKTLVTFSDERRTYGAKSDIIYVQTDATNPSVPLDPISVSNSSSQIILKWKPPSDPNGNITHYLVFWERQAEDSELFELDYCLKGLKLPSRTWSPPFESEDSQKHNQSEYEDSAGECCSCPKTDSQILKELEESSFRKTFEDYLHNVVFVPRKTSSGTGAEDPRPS
Insulin receptor, sequence (P06213 763-1382 limits assumed): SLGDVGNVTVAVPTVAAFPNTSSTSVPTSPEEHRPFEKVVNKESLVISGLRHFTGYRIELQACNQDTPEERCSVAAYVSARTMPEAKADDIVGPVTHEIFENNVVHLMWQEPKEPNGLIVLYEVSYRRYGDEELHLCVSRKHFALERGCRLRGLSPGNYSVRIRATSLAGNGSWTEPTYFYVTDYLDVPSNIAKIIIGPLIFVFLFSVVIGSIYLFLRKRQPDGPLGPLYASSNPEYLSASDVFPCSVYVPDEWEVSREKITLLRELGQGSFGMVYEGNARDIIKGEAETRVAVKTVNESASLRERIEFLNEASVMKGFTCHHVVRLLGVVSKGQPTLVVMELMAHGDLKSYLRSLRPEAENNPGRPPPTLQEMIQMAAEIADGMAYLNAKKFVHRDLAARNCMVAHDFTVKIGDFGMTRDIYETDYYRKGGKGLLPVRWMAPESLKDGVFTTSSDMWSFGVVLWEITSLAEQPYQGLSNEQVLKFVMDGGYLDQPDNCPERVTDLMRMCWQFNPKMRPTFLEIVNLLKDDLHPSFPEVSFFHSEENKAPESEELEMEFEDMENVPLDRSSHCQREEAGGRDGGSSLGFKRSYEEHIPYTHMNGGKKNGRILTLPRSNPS
Mitogen-activated protein kinase 1, sequence (P28482 whole entry): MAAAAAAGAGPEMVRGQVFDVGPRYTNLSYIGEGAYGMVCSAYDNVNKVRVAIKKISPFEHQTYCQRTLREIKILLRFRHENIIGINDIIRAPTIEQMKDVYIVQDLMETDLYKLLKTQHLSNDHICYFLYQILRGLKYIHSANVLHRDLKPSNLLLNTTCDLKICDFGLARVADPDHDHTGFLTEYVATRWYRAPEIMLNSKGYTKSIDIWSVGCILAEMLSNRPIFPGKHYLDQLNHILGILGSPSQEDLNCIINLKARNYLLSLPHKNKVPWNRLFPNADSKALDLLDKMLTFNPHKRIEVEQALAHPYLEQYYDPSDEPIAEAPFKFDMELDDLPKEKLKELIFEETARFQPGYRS
Protein kinase C beta type, sequence (P05771 whole entry): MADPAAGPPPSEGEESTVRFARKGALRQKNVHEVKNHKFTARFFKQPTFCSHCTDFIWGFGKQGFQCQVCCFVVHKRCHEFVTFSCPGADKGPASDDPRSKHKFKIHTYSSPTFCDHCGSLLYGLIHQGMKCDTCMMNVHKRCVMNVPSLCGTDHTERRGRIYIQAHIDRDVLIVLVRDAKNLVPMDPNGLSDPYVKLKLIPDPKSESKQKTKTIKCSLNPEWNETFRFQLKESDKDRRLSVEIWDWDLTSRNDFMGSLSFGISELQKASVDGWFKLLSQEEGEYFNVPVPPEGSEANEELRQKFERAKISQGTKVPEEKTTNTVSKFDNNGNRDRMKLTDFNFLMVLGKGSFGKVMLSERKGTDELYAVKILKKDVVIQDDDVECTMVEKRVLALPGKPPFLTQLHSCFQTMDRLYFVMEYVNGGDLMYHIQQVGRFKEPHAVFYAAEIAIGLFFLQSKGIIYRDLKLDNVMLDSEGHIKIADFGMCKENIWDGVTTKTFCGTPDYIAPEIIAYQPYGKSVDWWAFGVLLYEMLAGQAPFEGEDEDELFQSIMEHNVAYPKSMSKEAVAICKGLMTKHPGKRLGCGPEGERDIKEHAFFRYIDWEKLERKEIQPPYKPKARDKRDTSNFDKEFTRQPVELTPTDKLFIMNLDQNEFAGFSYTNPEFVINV

For orientation: IC50 means the concentration that gives 50% inhibition. For the molecule `OCCCNc1cncc(-c2cncc(Nc3cccc(Cl)c3)n2)c1`, the half-inhibitory concentration (IC50) in test [1] is > 10 µM; in test [2] it was > 10 µM; in the test with HUVEC [3], 0.164 µM; in the test on HUVEC [4] it was 1.68 µM; in the test with HASMC, 3.87 µM; in the test with MRC5 it was 6.6 µM. The IC50 in the test on HCT-116 is > 10 µM; with A-375 [5] it was > 10 µM; against Casein kinase I, > 10 µM; in [6] (read-out: IC50) it was 0.478 µM; in test [7], > 10 µM; in the test with HeLa, > 10 µM.
Consider `OCCCCNc1cncc(-c2cncc(Nc3cccc(Cl)c3)n2)c1`, for which the IC50 was > 10 µM in [1]; > 10 µM in test [2]; 0.0631 µM in test [8]; 0.063 µM in the test with HUVEC [3]; 1.17 µM in the test on HUVEC [4]; > 10 µM against Insulin receptor. For the same molecule, the IC50 in the test with HASMC is 3.23 µM; in the test with MRC5 it was 3.61 µM; with HCT-116 it was > 10 µM; with A-375 [5] it was 6.08 µM; at CaM kinase II it was > 10 µM; in test [6], 4.02 µM. For the same molecule, the IC50 in [7] was > 10 µM; in the test on HeLa it was 5.56 µM; in test [11], 0.063 µM; against Casein kinase II, > 10 µM; in [12] it was > 10 µM; in test [13], > 10 µM. Also, the MDS was determined as 24 in the test on A-375 [9] and 29.2 in the test on A-375 [10].
As for `Clc1cccc(Nc2cncc(-c3cncc(NCCCc4cccnc4)c3)n2)c1`, the IC50 is 0.0759 µM in test [8]; 0.086 µM in the test with HUVEC [3]; 1.67 µM in the test on HUVEC [4]; 0.876 µM in [14]; > 10 µM against Insulin receptor; 6.15 µM with HASMC. Further, the IC50 in the test with MRC5 was 3.38 µM; with HCT-116, 5.05 µM; with A-375 [5], 2.96 µM; against Casein kinase I, > 10 µM; in test [6], 0.318 µM; in test [7] it was > 10 µM. Moreover, the IC50 was 3.06 µM in the test on HeLa, 0.076 µM in [11], > 10 µM on Casein kinase II and > 10 µM in test [12].
Regarding `CN(C)CCNc1cncc(-c2cncc(Nc3cccc(Cl)c3)n2)c1`, the IC50 was 3.96 µM in test [1]; > 10 µM in test [2]; 0.105 µM in test [8]; 0.059 µM in the test on HUVEC [3]; 0.877 µM with HUVEC [4]; > 10 µM in test [14]. The IC50 is > 10 µM at Insulin receptor; 2.77 µM in the test with HASMC; 2.91 µM with MRC5; 8.58 µM with HCT-116; 3.72 µM in the test with A-375 [5]; > 10 µM against Casein kinase I. The IC50 was > 10 µM on CaM kinase II; > 10 µM in [6]; > 10 µM in [7]; > 10 µM with HeLa; 0.105 µM in test [11]; > 10 µM against Casein kinase II. The IC50 in [15], in [12] and in test [13] was > 10 µM in each case. The figures for the MDS in the test with A-375 [9] and with A-375 [10] were 22.4 and 28.9, respectively.

The values are drawn from ChEMBL document CHEMBL1140334, “Synthesis and structure-activity relationships of pyrazine-pyridine biheteroaryls as novel, potent, and selective vascular endothelial growth factor receptor-2 inhibitors” (J Med Chem, 2005).
